Laboratory results published in ChEMBL document CHEMBL4145556, “Carbazole-, Aspidofractinine-, and Aspidocarpamine-Type Alkaloids from Pleiocarpa pycnantha” (J Nat Prod, 2018).

How the values were obtained:
[1] = test system: HEK293; assay: Cytotoxicity against HEK293 cells assessed as reduction in cell viability by CMFDA dye based fluorescence assay; conditions: human
In short: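 Viability of HEK293/NF-κB-luc cells was tracked with 2.5 μM CMFDA loaded 1 h before seeding at 10^4 cells/well. After overnight incubation, samples were added with 20 ng/mL TNF-α for 5 h. Fluorescence was read after lysis. Duplicate wells, three independent experiments.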

[2] = Inhibition of TNFalpha stimulated NF-kappaB (unknown origin) expressed in HEK293 cells after 5 hrs by luciferase reporter gene based luminescence assay; type: cell-based; conditions: Homo sapiens, HEK293, 5 h
In short: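 HEK293/NF-κB-luc cells loaded 1 h with 2.5 μM CMFDA, seeded at 10^4 cells/well and incubated overnight. Samples were added, with TNF-α stimulation at 20 ng/mL for 5 h. After lysis, fluorescence was read, then luciferase luminescence. Luminescence was normalized to each well's fluorescence and IC50 derived. Duplicate wells, three independent experiments.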

Row | SMILES | IC50 [2] | Activity [1]
1 | COC(=O)c1nccc2c1[nH]c1ccccc12 | > 50 µM | Non-Toxic
2 | C[C@H]1NCCc2c1cc1c([nH]c3ccccc31)c2CO | > 50 µM | Non-Toxic
3 | C/C=C1/C[N@+]2(C)C3Cc4c([nH]c5ccc(O)cc45)[C@@H]2C[C@H]1[C@@H]3CO | > 50 µM | Non-Toxic
4 | O=c1cc(-c2ccc(Br)cc2)oc2ccccc12 | – | Non-Toxic

Continued by falling IC50 [2], values first:

Row | IC50 [2] | SMILES | Activity [1]
5 | 9.4 µM | C/C=C1/COC(=O)[C@@H]2[C@H]1C[C@@H]1NCCc3c1n2c1ccccc31 | Non-Toxic
6 | 8.8 µM | COC(=O)[C@@H]1C[C@@]23CCCN4CC[C@@]5(c6ccccc6N(C)[C@]15CC2)[C@@H]43 | Non-Toxic
7 | 0.4 µM | C=C1C(=O)O[C@@H]2C3O[C@]3(C)CC/C=C(\C)CC[C@@H]12 (stereo partly drawn) | Non-Toxic
